How the values were obtained:
Caco-2 cells = assay: Caco-2 permeability assay; conditions: Caco-2, apical to basolateral, 10 μM
[1] = Metabolic stability in human liver microsomes; type: in vitro ADME; conditions: without NADPH
MRSA (USA300) = assay: Time-kill assay; type: cell-based, Staphylococcus aureus; conditions: for bactericidal effect in time-kill assay / time to eliminate MRSA (CFU to zero): 3.0 × MIC
[2] = tested on: 18 different strains of MRSA and VRSA; assay: MIC, summary over the strain panel; type: cell-based, Staphylococcus aureus
Summary of the method: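 Panel of 18 clinical isolates of MRSA and VRSA, with MRSA strains supplied by the NARSA repository. It includes linezolid-resistant MRSA NRS119 and multidrug-resistant VRSA, USA100, USA200 and USA500. MIC is the minimum concentration of test compound that inhibits bacterial growth.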

in vitro = conditions: human, Caco-2

| Structure (SMILES) | bactericidal effect in time-kill assay (MRSA (USA300)) | time to eliminate MRSA (CFU to zero) (MRSA (USA300)) | further results |
| --- | --- | --- | --- |
| CCCCc1ccc(-c2nc(C)c(/C(C)=N/NC(=N)N)s2)cc1 [1a] | bactericidal | within two hours | Papp, A to B direction (Caco-2 cells): very limited permeability; metabolism on removing the cofactor NADPH [1]: significantly reduced; concentration inhibiting growth (MIC), range over MRSA strains [2]: 1.4 to 5.5 µg/mL |
| CCCCCc1ccc(-c2nc(C)c(/C(C)=N/NC(=N)N)s2)cc1 [1d] | bactericidal | within two hours |  |
| CN[C@H](CC(C)C)C(=O)N[C@H]1C(=O)N[C@@H](CC(N)=O)C(=O)N[C@H]2C(=O)N[C@H]3C(=O)N[C@H](C(=O)N[C@H](C(=O)O)c4cc(O)cc(O)c4-c4cc3ccc4O)[C@H](O)c3ccc(c(Cl)c3)Oc3cc2cc(c3O[C@@H]2O[C@H](CO)[C@@H](O)[C@H](O)[C@H]2O[C@H]2C[C@](C)(N)[C@H](O)[C@H](C)O2)Oc2ccc(cc2Cl)[C@H]1O [VAN, vancomycin, reference compound] |  |  | reduction of CFU by 3-log10 (MRSA (USA300); within a 12-hour window): not able to reduce the number of CFU by 3-log10 |
| C/C(=N\NC(=N)N)c1sc(-c2ccc(C3CCCCC3)cc2)nc1C [compound 8, 2-{1-[2-(4-Cyclohexylphenyl)-4-methylthiazol-5-yl]ethylidene}hydrazinecarboximidamide] | bactericidal | six hours |  |
| CNC(=C[N+](=O)[O-])NCCSCc1ccc(CN(C)C)o1 [ranitidine] |  |  | Papp A→B at 2 h, 10 µM (in vitro): 0.2 ×10⁻⁶ cm/s |

Reference: paper PMC4353699 (Journal of medicinal chemistry, 2014)
